# Experiments:
# [1] = test system: Plasmodium falciparum; test: Antimalarial activity Plasmodium falciparum 3D7; format: functional, organism-based
# Outline: (§1)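 P. falciparum-infected human red blood cell proliferation assay, with SYBR Green staining as the read-out of parasite growth. EC50 is the mean of two experiments. Each plate carries mefloquine, sulfadoxine and artemisinin as internal standards.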
# [2] = Metabolic stability in human microsomes assessed as extraction ratio; format: ADME, Microsome
# [3] = Thermodynamic solubility at pH 6.8; format: physicochemical; conditions: buffer
# Outline: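 Thermodynamic solubility measured at pH 6.8, reported in […].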
# [4] = Metabolic stability in mouse microsomes assessed as extraction ratio; format: ADME, Microsome
# [5] = Metabolic stability in rat microsomes assessed as extraction ratio; format: ADME, Microsome
# [6] = test system: Plasmodium falciparum; test: Antimalarial activity Plasmodium falciparum NF54; format: functional, organism-based; outline: as §1
# [7] = test system: Plasmodium falciparum; test: Antimalarial activity Plasmodium falciparum D10; format: functional, organism-based; outline: as §1
# [8] = test system: Plasmodium falciparum; test: Antimalarial activity Plasmodium falciparum Dd2; format: functional, organism-based; outline: as §1
# [9] = Cmax in mouse; format: ADME, organism-based; conditions: in vivo
# [10] = test system: Plasmodium falciparum; test: Antimalarial activity Plasmodium falciparum D6; format: functional, organism-based; outline: as §1
# [11] = AUC (0 to infinity) in mouse; format: ADME, organism-based; set-up: time infinity; conditions: plasma
# [12] = test system: Plasmodium falciparum; test: Antimalarial activity Plasmodium falciparum 3BAG; format: functional, organism-based; outline: as §1
# [13] = test system: Plasmodium falciparum; test: Antimalarial activity Plasmodium falciparum FcB1; format: functional, organism-based; conditions: FcB1/Columbia; outline: as §1
# [14] = test system: Plasmodium falciparum; test: Antimalarial activity Plasmodium falciparum TM91C235; format: functional, organism-based; outline: as §1
# [15] = test system: Plasmodium falciparum; test: Antimalarial activity Plasmodium falciparum K1; format: functional, organism-based; outline: as §1
# [16] = test system: Plasmodium falciparum; test: Antimalarial activity Plasmodium falciparum W2; format: functional, organism-based; outline: as §1
# [17] = test system: Plasmodium falciparum; test: Antimalarial activity Plasmodium falciparum C188; format: functional, organism-based; outline: as §1
# [18] = test system: Plasmodium falciparum; test: Antimalarial activity Plasmodium falciparum CAMP R; format: functional, organism-based; conditions: CampR; outline: as §1
# [19] = test system: Plasmodium falciparum; test: Antimalarial activity Plasmodium falciparum FCR3; format: functional, organism-based; conditions: FCR-3/Gambia; outline: as §1
# [20] = Oral bioavailability in mouse; format: ADME, organism-based; conditions: in vivo
# [21] = test system: Plasmodium falciparum; test: Antimalarial activity Plasmodium falciparum 7G8; format: functional, organism-based; outline: as §1
# [22] = Half life in mouse; format: ADME, organism-based; conditions: in vivo
# [23] = test system: Plasmodium falciparum; test: Antimalarial activity Plasmodium falciparum HB3; format: functional, organism-based; outline: as §1
structure (smiles),measurement,setting,value
FC(F)(F)Oc1ccc(Nc2cc(Nc3nccn3-c3cccc(C(F)(F)F)c3)nc(NCCN3CCOCC3)n2)cc1,EC50,[1],53 nM
CC(C)Oc1nc(Nc2ccc(OC(F)(F)F)cc2)cc(Nc2nccn2-c2cccc(C(F)(F)F)c2)n1,EC50,[1],60 nM
CS(=O)(=O)c1nc(Nc2ccc(OC(F)(F)F)cc2)cc(Nc2nccn2-c2cccc(C(F)(F)F)c2)n1,EC50,[1],291 nM
CN1CCN(C2CCN(c3cc(-n4ccnc4Nc4cc(Nc5ccc(OC(F)(F)F)cc5)ncn4)cc(C(F)(F)F)c3)CC2)CC1,EC50,[1],90 nM
same,hepatic extraction ratio,[2],0.316
same,solubility thermodynamic,[3],110 µg/mL
O=C(NCCN1CCOCC1)c1cccc(-n2ccnc2Nc2cc(Nc3ccc(OC(F)(F)F)cc3)ncn2)c1,EC50,[1],249 nM
FC(F)(F)Oc1ccc(Nc2cc(Nc3nccn3-c3cc(N4CCC(N5CCCC5)CC4)cc(C(F)(F)F)c3)ncn2)cc1,EC50,[1],92 nM
OCCN1CCN(c2cc(-n3ccnc3Nc3cc(Nc4ccc(OC(F)(F)F)cc4)ncn3)cc(C(F)(F)F)c2)CC1,EC50,[1],175 nM
CSc1nc(Nc2ccc(OC(F)(F)F)cc2)cc(Nc2nccn2-c2cccc(C(F)(F)F)c2)n1,EC50,[1],107 nM
C[C@@H]1CC[C@H]2[C@@H](C)C(=O)O[C@@H]3O[C@@]4(C)CC[C@@H]1[C@]32OO4 [ARTEMISININ],EC50,[1],10 nM
FC(F)(F)Oc1ccc(Nc2cc(Nc3nccn3-c3cccc(C(F)(F)F)c3)nc(-c3ccccc3)n2)cc1,EC50,[1],74 nM
FC(F)(F)Oc1ccc(Nc2cc(Nc3nccn3-c3cc(Br)cc(C(F)(F)F)c3)ncn2)cc1,EC50,[1],223 nM
FC(F)(F)Oc1ccc(Nc2cc(Nc3nccn3-c3cccc(C(F)(F)F)c3)nc(N3CCOCC3)n2)cc1,EC50,[1],113 nM
FC(F)(F)Oc1ccc(Nc2cc(Nc3nccn3-c3cccc(C(F)(F)F)c3)nc(Oc3ccccc3)n2)cc1,EC50,[1],116 nM
FC(F)(F)Oc1ccc(Oc2cc(Nc3nccn3-c3cccc(C(F)(F)F)c3)ncn2)cc1,EC50,[1],4240 nM
CN1CCN(c2cc(-n3ccnc3Nc3cc(Nc4ccc(OC(F)(F)F)cc4)ncn3)cc(C(F)(F)F)c2)CC1,EC50,[1],65 nM
FC(F)(F)Oc1ccc(Nc2cc(Nc3nccn3-c3cccc(C(F)(F)F)c3)nc(C(F)(F)F)n2)cc1,EC50,[1],353 nM
FC(F)(F)Oc1ccc(Nc2cc(Nc3nccn3-c3cc(N4CCOCC4)cc(C(F)(F)F)c3)ncn2)cc1,EC50,[1],532 nM
Cc1nc(Nc2ccc(OC(F)(F)F)cc2)cc(Nc2nccn2-c2cccc(C(=O)NCCN3CCCC3)c2)n1,EC50,[1],168 nM
FC(F)(F)Oc1ccc(Nc2cc(Nc3nccn3-c3cccc(C(F)(F)F)c3)ncn2)cc1,EC50,[1],436 nM
Cc1nc(Nc2ccc(OC(F)(F)F)cc2)cc(Nc2nccn2-c2cccc(C(=O)N3CCN(CCO)CC3)c2)n1,EC50,[1],768 nM
Cc1nc(Nc2ccc(OC(F)(F)F)cc2)cc(Nc2nccn2-c2cccc(C(=O)NCCCN3CCOCC3)c2)n1,EC50,[1],67 nM
CCN(CC)CCNC(=O)c1cccc(-n2ccnc2Nc2cc(Nc3ccc(OC(F)(F)F)cc3)nc(C)n2)c1,hepatic extraction ratio,[4],< 0.17
same,hepatic extraction ratio,[5],0.367
same,EC50,[1],46 nM
same,hepatic extraction ratio,[2],< 0.31
same,solubility thermodynamic,[3],80 µg/mL
CN1CCN(c2nc(Nc3ccc(OC(F)(F)F)cc3)cc(Nc3nccn3-c3cccc(C(F)(F)F)c3)n2)CC1,EC50,[6],33 nM
same,EC50,[7],15 nM
same,EC50,[8],71 nM
same,Cmax,[9],946 nM
same,EC50,[10],50 nM
same,hepatic extraction ratio,[4],< 0.17
same,AUC(0-inf),[11],14.2 µM·h
same,hepatic extraction ratio,[5],0.264
same,EC50,[12],60 nM
same,EC50,[13],50 nM
same,EC50,[14],58 nM
same,EC50,[15],88 nM
same,EC50,[16],120 nM
same,EC50,[1],34 nM
same,EC50,[17],140 nM
same,EC50,[18],50 nM
same,hepatic extraction ratio,[2],< 0.28
same,EC50,[19],139 nM
same,bioavailability,[20],30%
same,EC50,[21],95 nM
same,solubility thermodynamic,[3],40 µg/mL
same,half-life,[22],12 h
same,EC50,[23],46 nM
Cc1nc(Nc2ccc(OC(F)(F)F)cc2)cc(Nc2nccn2-c2cccc(C(=O)NCCCN3CCCC3)c2)n1,EC50,[1],224 nM
OC(c1cc(C(F)(F)F)nc2c(C(F)(F)F)cccc12)C1CCCCN1 (stereo not given) [MEFLOQUINE],EC50,[1],20 nM
CN(c1cc(Nc2ccc(OC(F)(F)F)cc2)ncn1)c1nccn1-c1cccc(C(F)(F)F)c1,EC50,[1],3830 nM
FC(F)(F)Oc1ccc(Nc2cc(Nc3nccn3-c3cc(NCCN4CCOCC4)cc(C(F)(F)F)c3)ncn2)cc1,EC50,[1],87 nM
CCN1CCCC1CNC(=O)c1cccc(-n2ccnc2Nc2cc(Nc3ccc(OC(F)(F)F)cc3)nc(C)n2)c1 (stereo not given),hepatic extraction ratio,[4],< 0.17
same,hepatic extraction ratio,[5],0.275
same,EC50,[1],60 nM
same,solubility thermodynamic,[3],89 µg/mL
Cc1nc(Nc2ccc(OC(F)(F)F)cc2)cc(Nc2nccn2-c2cccc(C(=O)NCCCN3CCN(C)CC3)c2)n1,EC50,[1],239 nM
FC(F)(F)Oc1ccc(Nc2nc(Nc3nccn3-c3cccc(C(F)(F)F)c3)c3ccccc3n2)cc1,EC50,[1],564 nM
COc1ncnc(NS(=O)(=O)c2ccc(N)cc2)c1OC [SULFADOXINE],EC50,[1],30 nM
COc1nc(Nc2ccc(OC(F)(F)F)cc2)cc(Nc2nccn2-c2cccc(C(F)(F)F)c2)n1,EC50,[1],190 nM
FC(F)(F)Oc1ccc(Nc2ccnc(Nc3nccn3-c3cccc(C(F)(F)F)c3)n2)cc1,EC50,[1],268 nM
CN1CCN(CCNc2cc(-n3ccnc3Nc3cc(Nc4ccc(OC(F)(F)F)cc4)ncn3)cc(C(F)(F)F)c2)CC1,EC50,[1],91 nM
FC(F)(F)Oc1ccc(Nc2ncnc(Nc3nccn3-c3cccc(C(F)(F)F)c3)n2)cc1,EC50,[1],1330 nM
Oc1nc(Nc2ccc(OC(F)(F)F)cc2)cc(Nc2nccn2-c2cccc(C(F)(F)F)c2)n1,EC50,[1],5440 nM
O=C(NCCc1c[nH]cn1)c1cccc(-n2ccnc2Nc2cc(Nc3ccc(OC(F)(F)F)cc3)ncn2)c1,EC50,[1],1780 nM
Cc1nc(Nc2ccc(OC(F)(F)F)cc2)cc(Nc2nccn2-c2cccc(C(F)(F)F)c2)n1,EC50,[1],114 nM
FC(F)(F)Oc1ccc(Nc2nccc(Nc3nccn3-c3cccc(C(F)(F)F)c3)n2)cc1,EC50,[1],432 nM
Cc1nc(Nc2ccc(OC(F)(F)F)cc2)cc(Nc2nccn2-c2cccc(C(=O)NCCc3c[nH]cn3)c2)n1,EC50,[1],822 nM
CNc1nc(Nc2ccc(OC(F)(F)F)cc2)cc(Nc2nccn2-c2cccc(C(F)(F)F)c2)n1,EC50,[1],54 nM
Cc1nc(Nc2ccc(OC(F)(F)F)cc2)cc(Nc2nccn2-c2cccc(C(=O)NCCN3CCOCC3)c2)n1,hepatic extraction ratio,[4],< 0.17
same,hepatic extraction ratio,[5],0.243
same,EC50,[1],69 nM
same,hepatic extraction ratio,[2],< 0.42
same,solubility thermodynamic,[3],90 µg/mL
FC(F)(F)Oc1ccc(Nc2cc(Nc3nccn3-c3cc(N4CCC(N5CCOCC5)CC4)cc(C(F)(F)F)c3)ncn2)cc1,EC50,[1],88 nM
Cc1c(Nc2ccc(OC(F)(F)F)cc2)ncnc1Nc1nccn1-c1cccc(C(F)(F)F)c1,EC50,[1],4680 nM
Nc1nc(Nc2ccc(OC(F)(F)F)cc2)cc(Nc2nccn2-c2cccc(C(F)(F)F)c2)n1,EC50,[1],49 nM

# Reference: ChEMBL document CHEMBL1177827, “Discovery of novel 1H-imidazol-2-yl-pyrimidine-4,6-diamines as potential antimalarials” (Bioorg Med Chem Lett, 2010)
